Series [1] concerns the target T1, Adenosine receptor A2a (Homo sapiens, UniProt P29274). In words: Displacement of [3H]ZM241385 from recombinant human A2A adenosine receptor expressed in CHO cell membranes measured after 60 mins by topcount scintillation counting method.
Series [2] addresses T2, Adenosine receptor A3 (Homo sapiens, UniProt P0DMS8).
T2 sequence (P0DMS8 whole entry): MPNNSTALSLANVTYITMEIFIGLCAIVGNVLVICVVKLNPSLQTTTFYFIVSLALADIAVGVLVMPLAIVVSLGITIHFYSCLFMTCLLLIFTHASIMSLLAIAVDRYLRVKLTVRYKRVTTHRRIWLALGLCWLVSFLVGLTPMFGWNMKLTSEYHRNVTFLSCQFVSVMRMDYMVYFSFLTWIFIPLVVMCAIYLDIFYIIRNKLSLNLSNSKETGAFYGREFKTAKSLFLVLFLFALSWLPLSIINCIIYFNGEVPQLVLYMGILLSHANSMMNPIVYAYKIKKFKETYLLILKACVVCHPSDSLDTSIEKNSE
In words: Displacement of [3H]MRE3008-F20 from recombinant human A3 adenosine receptor expressed in CHO cell membranes measured after 120 mins by topcount scintillation counting method. (In a radioligand displacement assay an active substance lowers the binding of a labelled ligand.)

Series [3] addresses T3, Adenosine receptor A1 (Homo sapiens, UniProt P30542).
T3 sequence (P30542 whole entry): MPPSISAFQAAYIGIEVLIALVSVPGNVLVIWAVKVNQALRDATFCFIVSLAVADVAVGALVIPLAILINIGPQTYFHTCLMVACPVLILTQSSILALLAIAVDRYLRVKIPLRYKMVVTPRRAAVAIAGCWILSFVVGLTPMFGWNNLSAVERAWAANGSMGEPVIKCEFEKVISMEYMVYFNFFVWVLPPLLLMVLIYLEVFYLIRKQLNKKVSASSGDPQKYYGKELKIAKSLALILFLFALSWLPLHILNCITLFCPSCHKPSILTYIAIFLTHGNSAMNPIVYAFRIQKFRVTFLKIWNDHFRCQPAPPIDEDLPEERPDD
In words: Displacement of [3H]DPCPX from recombinant human A1 adenosine receptor expressed in CHO cell membranes measured after 120 mins by topcount scintillation counting method.

Series [4] addresses T4, Adenosine receptor A2b (Homo sapiens, UniProt P29275).
T4 sequence (P29275 whole entry): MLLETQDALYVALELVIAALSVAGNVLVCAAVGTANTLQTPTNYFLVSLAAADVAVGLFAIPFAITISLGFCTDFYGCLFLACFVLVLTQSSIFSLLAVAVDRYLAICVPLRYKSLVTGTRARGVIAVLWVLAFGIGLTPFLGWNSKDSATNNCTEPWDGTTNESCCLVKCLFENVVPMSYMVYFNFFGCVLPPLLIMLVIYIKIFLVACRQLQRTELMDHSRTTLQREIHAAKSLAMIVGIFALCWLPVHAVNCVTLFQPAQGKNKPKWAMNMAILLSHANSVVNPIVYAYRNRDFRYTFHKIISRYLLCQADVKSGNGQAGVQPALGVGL
The experiment in a line: Displacement of [3H]DPCPX from recombinant human A2B adenosine receptor expressed in HEK293 cell membranes measured after 60 mins by topcount scintillation counting method.

Series [5] is described as follows: Semi-thermodynamic solubility of the compound at 200 uM after 24 hrs by LC/MS-based shake-flask method. The series is classed as physicochemical. As to conditions: read-out: Therm_solubility.
Series [6] deals with T3, Adenosine receptor A1. In words: Displacement of [3H]CCPA from recombinant human A1 adenosine receptor expressed in CHO cell membranes measured after 90 mins in presence of adenosine deaminase by liquid scintillation counting method. The essentials: (§1)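 Competition binding on membranes of cells recombinantly expressing the human receptor (CHO or HEK cells), with tritiated radioligand per subtype: [3H]PSB-603 for A2B, [3H]MSX-2 for A2A, [3H]CCPA for A1, [3H]PSB-11 for A3. Ki ± SEM from n = 3, some from extrapolated curves. Weak binders are reported as % inhibition of radioligand binding at 1 μM.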

The target of series [7] is T5, Adenosine receptor A2b (Homo sapiens) (UniProt P29275).
T5 sequence (whole entry): T4 sequence (P29275 whole entry)
The experiment in a line: Competitive antagonist activity at recombinant human A2B adenosine receptor expressed in CHO cells assessed as reduction in NECA-induced […] cAMP accumulation preincubated for 10 mins followed by NECA stimulation for 15 mins […] and measured after 15 mins. The series is classed as functional, cell-based. A general note: cAMP levels reflect the balance of adenylyl cyclase and phosphodiesterase activity.

Series [8] concerns the target T6, Adenosine receptor A3 (Homo sapiens) (UniProt P0DMS8).
T6 sequence (whole entry): T2 sequence (P0DMS8 whole entry)
The experiment in a line: Displacement of [3H]PSB-11 from recombinant human A3 adenosine receptor expressed in CHO cell membranes at 1 uM measured after 45 mins in presence of adenosine deaminase by liquid scintillation counting method relative to control. The essentials: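 Single-point competition binding at human AR subtype membranes, each against its own tritiated radioligand. The test compound is given at 1 μM, and the result is reported as percent inhibition of radioligand binding. The radioligand-specific footnotes give n = 3.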

For series [9], the species on record is Homo sapiens. In words: Selectivity index, ratio of Ki for displacement of [3H]CCPA from recombinant human A1 adenosine receptor expressed in CHO cell membranes to Ki for displacement of [3H]PSB-603 from recombinant human A2B adenosine receptor expressed in CHO cell membranes.
The target in series [10] is T1, Adenosine receptor A2a. The experiment in a line: Displacement of [3H]MSX-2 from recombinant human A2A adenosine receptor expressed in CHO cell membranes measured after 30 mins in presence of adenosine deaminase by liquid scintillation counting method. In a few lines:
as §1

A short description of series [11]: Selectivity ratio of Ki for displacement of [3H]PSB-603 from recombinant mouse A2B adenosine receptor expressed in CHO cell membranes to Ki for displacement of [3H]PSB-603 from recombinant human A2B adenosine receptor expressed in CHO cell membranes.
The species named for the next series is Mus musculus. The experiment in a line: Selectivity ratio of Ki for displacement of [3H]CCPA from recombinant mouse A1 adenosine receptor expressed in CHO cell membranes to Ki for displacement of [3H]PSB-603 from recombinant mouse A2B adenosine receptor expressed in CHO cell membranes.
For series [12], the species on record is Homo sapiens. In words: Selectivity index, ratio of Ki for displacement of [3H]MSX-2 from recombinant human A2A adenosine receptor expressed in CHO cell membranes to Ki for displacement of [3H]PSB-603 from recombinant human A2B adenosine receptor expressed in CHO cell membranes.
In series [13] the target is T7, Adenosine receptor A2b (Mus musculus, UniProt Q60614).
T7 sequence (Q60614 whole entry): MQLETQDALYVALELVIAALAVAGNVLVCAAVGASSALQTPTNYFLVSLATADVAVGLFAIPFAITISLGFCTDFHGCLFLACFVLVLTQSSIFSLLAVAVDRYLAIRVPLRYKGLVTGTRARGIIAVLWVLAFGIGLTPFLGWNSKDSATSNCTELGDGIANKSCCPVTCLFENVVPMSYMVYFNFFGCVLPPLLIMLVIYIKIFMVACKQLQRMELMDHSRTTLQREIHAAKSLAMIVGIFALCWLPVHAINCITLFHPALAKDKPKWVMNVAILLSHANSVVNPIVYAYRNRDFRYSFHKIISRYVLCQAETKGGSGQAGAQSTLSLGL
The experiment in a line: Displacement of [3H]PSB-603 from recombinant mouse A2B adenosine receptor expressed in CHO cell membranes measured after 75 mins in presence of adenosine deaminase by liquid scintillation counting method.

Series [14] concerns the target T2, Adenosine receptor A3. The experiment in a line: Displacement of [3H]PSB-11 from recombinant human A3 adenosine receptor expressed in CHO cell membranes measured after 45 mins in presence of adenosine deaminase by liquid scintillation counting method. The essentials:
as §1

Series [15] deals with T8, Adenosine receptor A1 (Mus musculus, UniProt Q60612).
T8 sequence (Q60612 whole entry): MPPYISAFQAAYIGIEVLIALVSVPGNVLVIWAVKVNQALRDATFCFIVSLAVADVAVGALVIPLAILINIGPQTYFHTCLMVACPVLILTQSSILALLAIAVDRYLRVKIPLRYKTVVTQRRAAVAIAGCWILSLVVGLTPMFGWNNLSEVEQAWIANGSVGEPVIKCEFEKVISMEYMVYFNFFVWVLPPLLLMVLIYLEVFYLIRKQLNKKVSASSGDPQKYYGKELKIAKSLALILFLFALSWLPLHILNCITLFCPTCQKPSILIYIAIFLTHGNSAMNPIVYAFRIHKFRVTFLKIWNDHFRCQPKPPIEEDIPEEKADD
In words: Displacement of [3H]CCPA from recombinant mouse A1 adenosine receptor expressed in CHO cell membranes measured after 90 mins in presence of adenosine deaminase by liquid scintillation counting method.

For series [16], the target named is T9, Adenosine receptor A3 (Mus musculus, UniProt Q61618).
T9 sequence (Q61618 whole entry): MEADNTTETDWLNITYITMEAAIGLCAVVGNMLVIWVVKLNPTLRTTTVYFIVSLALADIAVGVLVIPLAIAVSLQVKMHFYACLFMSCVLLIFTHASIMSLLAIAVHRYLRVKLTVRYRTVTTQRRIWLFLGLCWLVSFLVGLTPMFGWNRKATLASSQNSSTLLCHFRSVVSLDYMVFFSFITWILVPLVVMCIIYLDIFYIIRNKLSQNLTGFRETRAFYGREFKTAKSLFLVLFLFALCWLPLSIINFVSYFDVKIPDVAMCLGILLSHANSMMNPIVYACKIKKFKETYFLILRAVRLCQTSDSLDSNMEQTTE
The experiment in a line: Displacement of [3H]NECA from recombinant mouse A3 adenosine receptor expressed in CHO cell membranes measured after 180 mins in presence of adenosine deaminase by liquid scintillation counting method.

For series [17], the target named is T10, Adenosine receptor A3 (Mus musculus) (UniProt Q61618).
T10 sequence (whole entry): T9 sequence (Q61618 whole entry)
The experiment in a line: Displacement of [3H]NECA from recombinant mouse A3 adenosine receptor expressed in CHO cell membranes at 1 uM measured after 180 mins in presence of adenosine deaminase by liquid scintillation counting method relative to control.

Series [18] concerns the target T4, Adenosine receptor A2b. The experiment in a line: Displacement of [3H]PSB-603 from recombinant human A2B adenosine receptor expressed in CHO cell membranes measured after 75 mins in presence of adenosine deaminase by liquid scintillation counting method. The essentials: as §1

In brackets after ≈: the same amount, converted by molar mass. A value given as a limit tells only on which side of the number the result lay.

T1 sequence (P29274 whole entry): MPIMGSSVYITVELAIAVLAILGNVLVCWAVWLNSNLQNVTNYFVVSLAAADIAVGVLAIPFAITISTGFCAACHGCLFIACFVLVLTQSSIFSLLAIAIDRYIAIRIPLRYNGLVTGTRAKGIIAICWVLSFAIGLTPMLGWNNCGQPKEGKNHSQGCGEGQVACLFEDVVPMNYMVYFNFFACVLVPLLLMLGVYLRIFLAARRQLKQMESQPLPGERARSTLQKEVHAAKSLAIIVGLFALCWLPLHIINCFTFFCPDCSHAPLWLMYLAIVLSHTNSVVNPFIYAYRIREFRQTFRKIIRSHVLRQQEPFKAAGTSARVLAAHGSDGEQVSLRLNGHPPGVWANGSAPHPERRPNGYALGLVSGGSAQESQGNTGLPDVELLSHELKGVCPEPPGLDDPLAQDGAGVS

As for `O=C(Nc1nc2nn(CCCc3ccccc3)cc2c2nc(-c3ccco3)nn12)c1cccc2ccccc12`, the Ki at Adenosine receptor A2a [1] stood at 800 nM; at Adenosine receptor A3 [2], 300 nM; on Adenosine receptor A1 [3], 1100 nM; on Adenosine receptor A2b [4], 20 nM.

Consider `CCCn1c(=O)[nH]c2nc(-c3ccc(S(=O)(=O)N4CCN(c5ccc(Cl)cc5)CC4)cc3)[nH]c2c1=O`, for which the solubility thermodynamic at 24 h, 200 µM in [5] came out at 3.2 µM (≈ 1.69 µg/mL).

Take `CCCn1c(=O)[nH]c2nc(-c3ccc(S(=O)(=O)N4CCN(Cc5cccc(Br)c5)CC4)cc3)[nH]c2c1=O`: the Ki was 928 nM on Adenosine receptor A1 [6]; 92.4 nM at Adenosine receptor A2a [10]; 0.901 nM at Adenosine receptor A2b [13]; over 1000 nM on Adenosine receptor A3 [14]; 107 nM on Adenosine receptor A1 [15]; over 1000 nM on Adenosine receptor A3 [16]. The Ki on Adenosine receptor A2b [18] came out at 0.148 nM. Besides, the Kb in series [7] came to 0.201 nM. Besides, the inhibition in series [8] turned out to be 23%; in [17], 5%. The Ratio Ki is 620 in the series filed under Homo sapiens [9], 1.5 to 6 in [11], over 120 in the series listed under Mus musculus and 620 in the series listed under Homo sapiens [12].

For orientation: Ki means the equilibrium dissociation constant of an inhibitor or competing ligand from its target. As a reminder, the Kb is the equilibrium dissociation constant of an antagonist, usually derived from a functional assay. For orientation: inhibition means the drop in the measured response relative to a control, in per cent.

(Values after ChEMBL document CHEMBL4346653, “A2B Adenosine Receptor Antagonists with Picomolar Potency” (J Med Chem, 2019).)
